≈ marks a conversion by molar mass, not a printed value. Calls of active or inactive are those of the source.
Experiments:
[1] = test system: Mus musculus; experiment: Toxicity in PS mouse allografted with mouse P388 cells assessed as change in body weight at 3.1 ug/kg relative to control; type: organism-based; conditions: in vivo, 0.0031 mg/kg
Outline: (§1)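 P388 (PS) leukemia in mice, 6 mice per dose group. Weight change is the difference in grams between treated and control animals. Survivors are recorded on toxicity day, normally 4 days after the first injection.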

[2] = test system: Mus musculus; experiment: Toxicity in PS mouse allografted with mouse P388 cells assessed as change in body weight at 1.6 ug/kg relative to control; type: organism-based; conditions: in vivo, 0.0016 mg/kg; outline: as §1
[3] = test system: Mus musculus; experiment: Toxicity in PS mouse allografted with mouse P388 cells assessed as change in body weight at 0.8 ug/kg relative to control; type: organism-based; conditions: in vivo, 0.0008 mg/kg
Outline: (§2)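 PS (P388 leukemia) mice, six per dose group. Toxicity read as the difference in grams between the weights of treated and control animals.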

[4] = test system: Mus musculus; experiment: Toxicity in PS mouse allografted with mouse P388 cells assessed as survival at 50 ug/kg after 4 days; type: organism-based; conditions: in vivo, 0.05 mg/kg, 96 h
Outline: (§3)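 PS (P388) leukemic mice, six started per dose group. Toxicity scored as survivors on the toxicity day over the number of mice started. The toxicity day is normally 4 days after the first injection.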

[5] = test system: Mus musculus; experiment: Toxicity in PS mouse allografted with mouse P388 cells assessed as survival at 100 ug/kg after 4 days; type: organism-based; conditions: in vivo, 0.1 mg/kg, 96 h; outline: as §3
[6] = test system: Mus musculus; experiment: Toxicity in PS mouse allografted with mouse P388 cells assessed as survival at 25 ug/kg after 4 days; type: organism-based; conditions: in vivo, 0.025 mg/kg, 96 h; outline: as §3
[7] = test system: Mus musculus; experiment: Toxicity in PS mouse allografted with mouse P388 cells assessed as survival at 12.5 ug/kg after 4 days; type: organism-based; conditions: in vivo, 0.0125 mg/kg, 96 h; outline: as §3
[8] = test system: Mus musculus; experiment: Toxicity in PS mouse allografted with mouse P388 cells assessed as survival at 6.2 ug/kg after 4 days; type: organism-based; conditions: in vivo, 0.0062 mg/kg, 96 h; outline: as §3
[9] = test system: Mus musculus; experiment: Toxicity in PS mouse allografted with mouse P388 cells assessed as survival at 3.1 ug/kg after 4 days; type: organism-based; conditions: in vivo, 0.0031 mg/kg, 96 h; outline: as §3
[10] = test system: Mus musculus; experiment: Toxicity in PS mouse allografted with mouse P388 cells assessed as survival at 1.6 ug/kg after 4 days; type: organism-based; conditions: in vivo, 0.0016 mg/kg, 96 h; outline: as §3
[11] = test system: Mus musculus; experiment: Toxicity in PS mouse allografted with mouse P388 cells assessed as survival at 0.8 ug/kg after 4 days; type: organism-based; conditions: in vivo, 0.0008 mg/kg, 96 h; outline: as §3
[12] = test system: Mus musculus; experiment: Toxicity in PS mouse allografted with mouse P388 cells assessed as survival at 200 ug/kg after 4 days; type: organism-based; conditions: in vivo, 0.2 mg/kg, 96 h; outline: as §3
[13] = test system: Mus musculus; experiment: Toxicity in PS mouse allografted with mouse P388 cells assessed as change in body weight at 100 ug/kg relative to control; type: organism-based; conditions: in vivo, 0.1 mg/kg; outline: as §1
[14] = test system: Mus musculus; experiment: Toxicity in PS mouse allografted with mouse P388 cells assessed as change in body weight at 50 ug/kg relative to control; type: organism-based; conditions: in vivo, 0.05 mg/kg; outline: as §1
[15] = test system: Mus musculus; experiment: Toxicity in PS mouse allografted with mouse P388 cells assessed as change in body weight at 25 ug/kg relative to control; type: organism-based; conditions: in vivo, 0.025 mg/kg; outline: as §1
[16] = test system: Mus musculus; experiment: Toxicity in PS mouse allografted with mouse P388 cells assessed as change in body weight at 12.5 ug/kg relative to control; type: organism-based; conditions: in vivo, 0.0125 mg/kg; outline: as §1
[17] = test system: Mus musculus; experiment: Toxicity in PS mouse allografted with mouse P388 cells assessed as change in body weight at 6.2 ug/kg relative to control; type: organism-based; conditions: in vivo, 0.0062 mg/kg; outline: as §1
[18] = test system: Mus musculus; experiment: Toxicity in PS mouse allografted with mouse P388 cells assessed as change in body weight at 200 ug/kg relative to control; type: organism-based; conditions: in vivo, 0.2 mg/kg; outline: as §1
[19] = test system: P388; experiment: Antitumor activity against mouse P388 cells allografted in PS mouse assessed as median survival time at 100 ug/kg relative to control; type: functional
Outline: (§4)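 P388 leukemia (PS) in mice, six mice started per dose group. Read-out is T/C: median survival time of the treated group divided by that of the untreated control group, expressed as a percent. The NIH protocol counts a compound as active when T/C > 125%.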

[20] = test system: P388; experiment: Antitumor activity against mouse P388 cells allografted in PS mouse assessed as median survival time at 50 ug/kg relative to control; type: functional; outline: as §4
[21] = test system: P388; experiment: Antitumor activity against mouse P388 cells allografted in PS mouse assessed as median survival time at 25 ug/kg relative to control; type: functional; outline: as §4
[22] = test system: P388; experiment: Antitumor activity against mouse P388 cells allografted in PS mouse assessed as median survival time at 12.5 ug/kg relative to control; type: functional; outline: as §4
[23] = test system: P388; experiment: Antitumor activity against mouse P388 cells allografted in PS mouse assessed as median survival time at 6.2 ug/kg relative to control; type: functional; outline: as §4
[24] = test system: P388; experiment: Antitumor activity against mouse P388 cells allografted in PS mouse assessed as median survival time at 3.1 ug/kg relative to control; type: functional; outline: as §4
[25] = test system: P388; experiment: Antitumor activity against mouse P388 cells allografted in PS mouse assessed as median survival time at 1.6 ug/kg relative to control; type: functional; outline: as §4
[26] = test system: P388; experiment: Antitumor activity against mouse P388 cells allografted in PS mouse assessed as median survival time at 0.8 ug/kg relative to control; type: functional; outline: as §4
[27] = test system: P388; experiment: Antitumor activity against mouse P388 cells allografted in PS mouse assessed as median survival time at 200 ug/kg relative to control; type: functional; outline: as §4
[28] = test system: KB; experiment: Cytotoxicity against human KB cells; type: functional; conditions: read-out: ED50 (the source's name)
[29] = test system: Mus musculus; experiment: Toxicity in PS mouse allografted with mouse P388 cells assessed as change in body weight at 0.4 ug/kg relative to control; type: organism-based; conditions: in vivo, 0.0004 mg/kg; outline: as §2
[30] = test system: Mus musculus; experiment: Toxicity in PS mouse allografted with mouse P388 cells assessed as survival at 0.4 ug/kg after 4 days; type: organism-based; conditions: in vivo, 0.0004 mg/kg, 96 h; outline: as §3
[31] = test system: P388; experiment: Antitumor activity against mouse P388 cells allografted in PS mouse assessed as median survival time at 0.4 ug/kg relative to control; type: functional; outline: as §4
[32] = target: Tubulin (Homo sapiens) (UniProt P68371+Q9H4B7+P0DPH7+P68366+Q13509+Q71U36+P04350+Q3ZCM7+P07437+P68363+Q9BQE3+Q6PEY2+Q13885+Q9BVA1+Q9BUF5); experiment: Inhibition of brain tubulin polymerization (unknown origin) at 37 degC by spectrophotometry
[33] = test system: Paracentrotus lividus; experiment: Antimitotic activity against sea urchin eggs assessed as drug level causing inhibition of mitosis; type: functional; conditions: Egg
[34] = test system: Mus musculus; experiment: Toxicity in PS mouse allografted with mouse P388 cells assessed as survival at 400 ug/kg after 4 days; type: organism-based; conditions: in vivo, 0.4 mg/kg, 96 h; outline: as §3
[35] = test system: Mus musculus; experiment: Toxicity in PS mouse allografted with mouse P388 cells assessed as change in body weight at 400 ug/kg relative to control; type: organism-based; conditions: in vivo, 0.4 mg/kg; outline: as §1
[36] = test system: P388; experiment: Antitumor activity against mouse P388 cells allografted in PS mouse assessed as median survival time at 400 ug/kg relative to control; type: functional; outline: as §4

Compound	Activity [1] [g]	Activity [2] [g]	Activity [3] [g]	Activity [4]	Activity [5]	Activity [6]	Activity [7]	Activity [8]	Activity [9]	Activity [10]	Activity [12]	Activity [13] [g]	Activity [14] [g]	Activity [18] [g]	T/C [19] [%]	T/C [20] [%]	T/C [27] [%]	EC50 [28] [ng/mL]	inhibition [32]	Activity [33]	further results
C/C=C/C(=O)O[C@H]1CC(=O)N(C)c2cc(cc(OC)c2Cl)C/C(C)=C/C=C/[C@@H](OC)[C@@]2(O)C[C@H](OC(=O)N2)[C@@H](C)[C@@H]2O[C@@]12C	-1.7	-4.5	-4.5	Non-toxic	Non-toxic	Non-toxic	Non-toxic	Non-toxic	Non-toxic	Non-toxic	Non-toxic	-3.6	-3.5	-1.8	210	210	210	0.23 (≈ 0.363 nM)	–	–	Activity [11]: Non-toxic; Activity [15]: -3.6 g; Activity [16]: -2.5 g; Activity [17]: -3 g; T/C [21]: 173%; T/C [22]: 170%; T/C [23]: 160%; T/C [24]: 150%; T/C [25]: 150%; T/C [26]: 150%
COc1cc2cc(c1Cl)N(C)C(=O)C[C@H](OC(=O)[C@H](C)N(C)C(C)=O)[C@]1(C)O[C@H]1[C@H](C)[C@@H]1C[C@@](O)(NC(=O)O1)[C@H](OC)/C=C/C=C(\C)C2 [MAYTANSINE]	-0.1	1.6	1.4	Non-toxic	Non-toxic	Non-toxic	Non-toxic	Non-toxic	Non-toxic	Non-toxic	–	-0.4	0.3	–	<80	125	–	0.0061 (≈ 0.00881 nM)	Active	1 ×10⁻⁷ mol/L	Activity [29]: 1.7 g; Activity [11]: Non-toxic; Activity [30]: Non-toxic; Activity [15]: 0.6 g; Activity [16]: 1.6 g; Activity [17]: 1.3 g; T/C [21]: 220%; T/C [22]: 190%; T/C [23]: 195%; T/C [24]: 165%; T/C [25]: 155%; T/C [26]: 145%; T/C [31]: 125%
CCO[C@]12C[C@H](OC(=O)N1)[C@@H](C)[C@@H]1O[C@@]1(C)[C@@H](OC(=O)[C@H](C)N(C)C(=O)C(C)C)CC(=O)N(C)c1cc(cc(OC)c1Cl)C/C(C)=C/C=C/[C@H]2OC	–	–	–	Non-toxic	Non-toxic	–	–	–	–	–	Non-toxic	3.4	1.3	0.3	109	100	134	1.2 (≈ 1.6 nM)	Active	1 ×10⁻⁷ mol/L	Activity [34]: Non-toxic; Activity [35]: -0.9 g; T/C [36]: 149%
COc1cc2cc(c1Cl)N(C)C(=O)C[C@H](OC(=O)[C@H](C)N(C)C(C)=O)[C@]1(C)O[C@H]1[C@H](C)[C@@H]1C[C@@](OC)(NC(=O)O1)[C@H](OC)/C=C/C=C(\C)C2	–	–	–	Non-toxic	Non-toxic	–	–	–	–	–	Non-toxic	-0.9	-2.3	-0.7	104	101	93	0.19 (≈ 0.269 nM)	Active	1 ×10⁻⁸ mol/L	Activity [34]: Non-toxic; Activity [35]: -0.9 g; T/C [36]: 139%
